Activity calls are given as the source filed them. The rule behind the calls is not given here. Where a SMILES comes first, the peptide text is derived from it. [ ]: non-standard residue; d: D form. The star is where a group is joined. pGlu = O=C1CC[C@@H](C(=O)O)N1; X2 = CN(N*)C(N)=O
Experiments:
Rattus norvegicus [1] = test: Ovulation-inducing activity in androgen-sterilized constant-estrus rat at 1.0 ug, iv; assay type: functional, organism-based
Outline: (§1)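 Androgen-sterilized constant-estrus rats. Doses are given as μg per rat. The readout is ovulation, scored as the number of animals ovulating out of the number treated at each dose. Groups held 3 to 6 rats.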

Rattus norvegicus [2] = test: Ovulation-inducing activity in androgen-sterilized constant-estrus rat at 0.125 ug, iv; assay type: functional, organism-based; outline: as §1
Rattus norvegicus [3] = test: Ovulation-inducing activity in androgen-sterilized constant-estrus rat at 0.001 ug, iv; assay type: functional, organism-based; outline: as §1
Rattus norvegicus [4] = test: Ovulation-inducing activity in androgen-sterilized constant-estrus rat at 0.05 ug, iv; assay type: functional, organism-based; outline: as §1
Rattus norvegicus [5] = test: Ovulation-inducing activity in androgen-sterilized constant-estrus rat at 0.25 ug, iv; assay type: functional, organism-based; outline: as §1
Rattus norvegicus [6] = test: Ovulation-inducing activity in androgen-sterilized constant-estrus rat at 10 ug, iv; assay type: functional, organism-based; outline: as §1
Rattus norvegicus [7] = test: Ovulation-inducing activity in androgen-sterilized constant-estrus rat at 0.005 ug, iv; assay type: functional, organism-based; outline: as §1
Rattus norvegicus [8] = test: Ovulation-inducing activity in androgen-sterilized constant-estrus rat at 0.01 ug, iv; assay type: functional, organism-based; outline: as §1
Rattus norvegicus [9] = test: Ovulation-inducing activity in androgen-sterilized constant-estrus rat at 0.10 ug, iv; assay type: functional, organism-based; outline: as §1
Rattus norvegicus [10] = test: Ovulation-inducing activity in iv dosed androgen-sterilized constant-estrus rat relative to luliberin; assay type: functional
Rattus norvegicus [11] = test: Ovulation-inducing activity in androgen-sterilized constant-estrus rat at 0.0025 ug, iv; assay type: functional, organism-based; outline: as §1
Rattus norvegicus [12] = test: Ovulation-inducing activity in androgen-sterilized constant-estrus rat at 0.031 ug, iv; assay type: functional, organism-based; outline: as §1
Rattus norvegicus [13] = test: Ovulation-inducing activity in androgen-sterilized constant-estrus rat at 0.062 ug, iv; assay type: functional, organism-based; outline: as §1

Compound: CCNC(=O)N1CCCN1C(=O)[C@H](CCCNC(=N)N)NC(=O)[C@H](CC(C)C)NC(=O)[C@@H](Cc1ccccc1)NC(=O)[C@H](Cc1ccc(O)cc1)NC(=O)[C@H](CO)NC(=O)[C@H](Cc1c[nH]c2ccccc12)NC(=O)[C@H](Cc1cnc[nH]1)NC(=O)[C@@H]1CCC(=O)N1
- Activity (Rattus norvegicus [1]): Active
- Activity (Rattus norvegicus [2]): inactive

Compound: CC(C)C[C@H](NC(=O)[C@@H](CO)NC(=O)[C@H](Cc1ccc(O)cc1)NC(=O)[C@H](CO)NC(=O)[C@H](Cc1c[nH]c2ccccc12)NC(=O)[C@H](Cc1cnc[nH]1)NC(=O)[C@@H]1CCC(=O)N1)C(=O)N[C@@H](CCCNC(=N)N)C(=O)N1CCC[C@H]1C(=O)NNC(N)=O
- Activity (Rattus norvegicus [3]): inactive
- Activity (Rattus norvegicus [4]): Active

Compound: CC(C)C[C@H](NC(=O)CNC(=O)[C@H](Cc1ccc(O)cc1)NC(=O)[C@H](CO)NC(=O)[C@H](Cc1c[nH]c2ccccc12)NC(=O)[C@H](Cc1cnc[nH]1)NC(=O)[C@@H]1CCC(=O)N1)C(=O)N[C@@H](CCCNC(=N)N)C(=O)N1CCC[C@H]1C(=O)NN(C)C(N)=O ([pGlu]HWSYGLRP-X2)
- Activity (Rattus norvegicus [1]): Active
- Activity (Rattus norvegicus [5]): inactive

Compound: CC(C)C[C@H](NC(=O)N(Cc1ccccc1)NC(=O)[C@H](Cc1ccc(O)cc1)NC(=O)[C@H](CO)NC(=O)[C@H](Cc1c[nH]c2ccccc12)NC(=O)[C@H](Cc1cnc[nH]1)NC(=O)[C@@H]1CCC(=O)N1)C(=O)N[C@@H](CCCNC(=N)N)C(=O)N1CCC[C@H]1C(=O)NNC(N)=O
- Activity (Rattus norvegicus [6]): Active

Compound: CC(C)C[C@H](NC(=O)[C@@H](Cc1ccccc1)NC(=O)[C@H](Cc1ccc(O)cc1)NC(=O)[C@H](CO)NC(=O)[C@H](Cc1c[nH]c2ccccc12)NC(=O)[C@H](Cc1cnc[nH]1)NC(=O)[C@@H]1CCC(=O)N1)C(=O)N[C@@H](CCCNC(=N)N)C(=O)N1CCC[C@H]1C(=O)NCC(N)=O
- Activity (Rattus norvegicus [7]): inactive
- Activity (Rattus norvegicus [8]): Active

Compound: CCNC(=O)[C@@H]1CCCN1C(=O)[C@H](CCCNC(=N)N)NC(=O)[C@H](CC(C)C)NC(=O)[C@@H](COC(C)(C)C)NC(=O)[C@H](Cc1ccc(O)cc1)NC(=O)[C@H](CO)NC(=O)[C@H](Cc1c[nH]c2ccccc12)NC(=O)[C@H](Cc1cnc[nH]1)NC(=O)[C@@H]1CCC(=O)N1
- Activity (Rattus norvegicus [9]): Active

Compound: CC(C)C[C@H](NC(=O)[C@@H](Cc1ccccc1)NC(=O)[C@H](Cc1ccc(O)cc1)NC(=O)[C@H](CO)NC(=O)[C@H](Cc1c[nH]c2ccccc12)NC(=O)[C@H](Cc1cnc[nH]1)NC(=O)[C@@H]1CCC(=O)N1)C(=O)N[C@@H](CCCNC(=N)N)C(=O)N1CCC[C@H]1C(=O)NNC(N)=O
- fold change (FC) (Rattus norvegicus [10]): 5
- Activity (Rattus norvegicus [7]): Active
- Activity (Rattus norvegicus [11]): inactive

Compound: CC(C)C[C@H](NC(=O)[C@@H](Cc1c[nH]c2ccccc12)NC(=O)[C@H](Cc1ccc(O)cc1)NC(=O)[C@H](CO)NC(=O)[C@H](Cc1c[nH]c2ccccc12)NC(=O)[C@H](Cc1cnc[nH]1)NC(=O)[C@@H]1CCC(=O)N1)C(=O)N[C@@H](CCCNC(=N)N)C(=O)N1CCC[C@H]1C(=O)NNC(N)=O
- fold change (FC) (Rattus norvegicus [10]): 5
- Activity (Rattus norvegicus [12]): inactive
- Activity (Rattus norvegicus [13]): Active

Compound: CC(C)C[C@@H](C(=O)N[C@@H](CCCNC(=N)N)C(=O)N1CCC[C@H]1C(=O)NNC(N)=O)N(C)C(=O)[C@@H](Cc1ccccc1)NC(=O)[C@H](Cc1ccc(OC(C)(C)C)cc1)NC(=O)[C@H](CO)NC(=O)[C@H](Cc1c[nH]c2ccccc12)NC(=O)[C@H](Cc1cnc[nH]1)NC(=O)[C@@H]1CCC(=O)N1
- fold change (FC) (Rattus norvegicus [10]): 5
- Activity (Rattus norvegicus [9]): Active

Compound: CC(C)C[C@@H](C(=O)N[C@@H](CCCNC(=N)N)C(=O)N1CCC[C@H]1C(=O)NNC(N)=O)N(C)C(=O)[C@@H](Cc1ccccc1)NC(=O)[C@H](Cc1ccc(O)cc1)NC(=O)[C@H](CO)NC(=O)[C@H](Cc1c[nH]c2ccccc12)NC(=O)[C@H](Cc1cnc[nH]1)NC(=O)[C@@H]1CCC(=O)N1
- Activity (Rattus norvegicus [7]): inactive
- Activity (Rattus norvegicus [8]): Active
